This note sets out measurements from ChEMBL document CHEMBL1126741 (J Med Chem, 1993).

Molecules are shown by their SMILES. Where only a bound is given, the exact number is not on record here.

The test system of test [1] is Mus musculus. Kind of test: Maximum obtainable hypothermic effect up to 30 mg/kg dose in mice expressed as temperature decrease in degree Centigrade. It counts as functional. Summed up: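 Mice (Charles River, 18–22 g) dosed sc in 0.1 mL at doses up to 30 mg/kg. Rectal temperature measured 20 min after injection. The mean maximum temperature drop at 20 min is recorded as a crude index of efficacy.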

In test [2] the test system is Mus musculus. Kind of test: Dose required to obtain hypothermic effect in mice following subcutaneous administration. It counts as functional. The note with it: sc. The procedure, abridged:
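Charles River mice (18–22 g), housed singly, given 0.1-mL sc injections at doses spaced in half-log intervals. Rectal temperature read 20 min after injection. Responders were those of four mice per dose that dropped >1.1 °C. ED50 by Spearman–Karber, with 95% confidence intervals.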

In a further test the target is D(2) dopamine receptor (Homo sapiens, UniProt P14416). The test is described as follows: Displacement of [3H]U-86170 from human D2-dopamine receptor expressed in CHO K1 cells. It counts as cell-based. On the technique in general: Loss of bound radioactivity is the signal in a displacement assay; it reports binding, not function.
The subject of test [3] is Felis catus. The test is described as follows: (§1) Maximum decrease in sympathetic nerve discharge(SND) observed at 1 mg/kg dose in cat. The test is classed as functional. Also on record: scale not given: the % may be the effect or the level left. Summed up:
(§2)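 Chloralose-anesthetized mongrel cats (80 mg/kg iv), stereotaxic, femoral cannulation. SND integrated cumulatively; pretreatment value averaged over the last 10 min of a 1 h equilibration. Cumulative iv dosing from 0.01 up to 1.0 mg/kg every 20 min, read 15–20 min after each dose. Maximum SND decrease at 1 mg/kg expressed as % control (±SEM); n = 2–8 cats.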

Test [4] has as its system Felis catus. Kind of test: Dose required to reduce sympathetic nerve discharge in cat following intravenous administration. The test is classed as functional. The procedure, abridged: (§3)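 Mongrel cats (2.5-4.0 kg) anaesthetised with chloralose 80 mg/kg iv, in a stereotaxic frame, femoral artery and vein cannulated. SND was quantified by cumulative integration of slow waves, with a 1 h equilibration and baseline taken over the last 10 min. Cumulative iv doses of 0.01, 0.03, 0.1, 0.3 and 1.0 mg/kg were given every 20 min, each read 15-20 min post-dose. ED50 is the dose reducing SND to 50% of pretreatment (95% CI). Maximum decrease at 1 mg/kg is given as % control ±SEM.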

A short description of test [5]: Dose to reduce neuronal firing against 5-HT cells in rats (iv). The test is classed as functional. To be noted: Rattus norvegicus. Summed up: (§4)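 Male Sprague-Dawley rats (250-350 g) anaesthetised with chloral hydrate 400 mg/kg. Extracellular single-unit firing was recorded by glass microelectrode (pontamine sky blue in 2 M NaCl) from 5-HT cells in dorsal raphe or DA cells in substantia nigra pars compacta, with drug given iv. Cell sites were confirmed histologically by dye mark. ED50 is the dose inhibiting firing by 50%, in µg/kg ±SEM, with n animals.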

The test system of test [6] is Felis catus. The test is described as §1. The arrangement: scale not given: the % may be the effect or the level left. The test is classed as functional. Summed up:
as §3
The source holds these as a separate data set.

A short description of test [7]: Dose to reduce neuronal firing against DA cells (antagonist) in rats (iv). The test is classed as functional. The note with it: Rattus norvegicus.
Test [8] relates to Felis catus. Kind of test: Dose required to reduce sympathetic nerve discharge in cats following intravenous administration.
For test [9], the system named is Felis catus. The test is described as follows: Dose required to completely shut off sympathetic nerve discharge in cat following intravenous administration. The test is classed as functional.
Test [10] is described as follows: Dose to reduce neuronal firing against DA cells in rats (iv). The test is classed as functional. To be noted: Rattus norvegicus. The procedure, abridged:
as §4

For test [11], the system named is Felis catus. Kind of test: Maximum decrease in sympathetic nerve discharge(SND) +/-SEM observed at 1 mg/kg dose in cat. It counts as functional. Also on record: scale not given: the % may be the effect or the level left. Summed up: as §2

Sequence of D(2) dopamine receptor (P14416 whole entry): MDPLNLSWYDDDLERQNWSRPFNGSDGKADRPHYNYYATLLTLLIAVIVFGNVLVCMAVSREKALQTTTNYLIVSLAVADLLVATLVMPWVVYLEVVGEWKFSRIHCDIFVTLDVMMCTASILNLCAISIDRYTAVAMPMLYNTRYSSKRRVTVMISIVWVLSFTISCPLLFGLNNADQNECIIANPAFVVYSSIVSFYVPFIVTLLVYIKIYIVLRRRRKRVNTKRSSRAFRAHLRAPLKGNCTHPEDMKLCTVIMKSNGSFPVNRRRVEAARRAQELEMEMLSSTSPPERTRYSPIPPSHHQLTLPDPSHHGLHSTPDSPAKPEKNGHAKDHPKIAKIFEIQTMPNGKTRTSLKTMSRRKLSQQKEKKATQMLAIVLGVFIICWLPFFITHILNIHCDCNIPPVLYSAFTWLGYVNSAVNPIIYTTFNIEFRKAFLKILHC

`CCCN[C@@H]1CCc2ccc3[nH]c(C(N)=O)cc3c2C1` displayed a Temperature in the test with Mus musculus [1] of 2.4 °C. In the test on Mus musculus [2], this molecule came in with an ED50 of 2.3 mg/kg. This molecule yielded a Ki at D(2) dopamine receptor of 857 nM.

The molecule `CCCN(CCC)[C@H]1CCc2ccc3[nH]c(C(N)=O)cc3c2C1` showed a Temperature in the test with Mus musculus [1] of 2.2 °C. For the same molecule, the Control with Felis catus [3] was determined as 10%. For the same molecule, the results for the ED50 (in the test on Mus musculus [2]; in the test on Felis catus [4]; in test [5]) were 1 mg/kg, 0.19 mg/kg and > 0.1 mg/kg, respectively. Also, the Ki at D(2) dopamine receptor is > 1000 nM.

The molecule `CCCN(CCC)[C@@H]1CCc2cccc(O)c2C1` returned a Temperature in the test with Mus musculus [1] of 4 °C. In the test on Felis catus [6], this molecule registered a Control of 0%. Besides, the median effective dose (ED50) turned out to be 0.74 mg/kg in [7], 1 mg/kg in the test with Mus musculus [2], 0.0016 mg/kg in test [5] and 0.01 mg/kg with Felis catus [8].

In turn, `CCCN[C@H]1CCc2ccc3[nH]c(C(N)=O)cc3c2C1` displayed a Temperature in the test with Mus musculus [1] of 1.8 °C. Also, it took a dose of 17.3 mg/kg to reach the 50% effect level with Mus musculus [2] (ED50). Also, the Ki on D(2) dopamine receptor is > 1670 nM.

The molecule `O=C1CC2(CCCC2)CC(=O)N1CCCCN1CCN(c2ncccn2)CC1` [BUSPIRONE] came in with a Temperature with Mus musculus [1] of 1.9 °C. Besides, the Control in the test on Felis catus [3] was found to be 43%. Further, the ED50 in [7] turned out to be 0.0113 mg/kg; in the test with Mus musculus [2], 3 mg/kg; in the test on Felis catus [4] it was 0.08 mg/kg; in [5], 0.0154 mg/kg.

On to `CCCN(CCC)[C@H]1CCc2ccc3[nH]c(C#N)cc3c2C1`, for which the Temperature in the test on Mus musculus [1] was 6.3 °C. The Control in the test on Felis catus [3] is 0%. Also, the ED50 in the test on Mus musculus [2] is 1.3 mg/kg; in the test on Felis catus [8], 0.15 mg/kg. Further, on D(2) dopamine receptor, the inhibition constant Ki is 896 nM.

In the case of `CCCN(CCC)[C@@H]1CCc2ccc3[nH]c(C#N)cc3c2C1` [U-92,016-A], the Temperature with Mus musculus [1] came out at 7.2 °C. The molecule further registered a Control in the test with Felis catus [3] of 0%. Moreover, the ED50 in the test with Mus musculus [2] was 0.04 mg/kg; in the test on Felis catus [4], 0.017 mg/kg; in the test with Felis catus [9], 0.03 mg/kg; in test [10], 0.084 mg/kg; in test [5] it was 0.0034 mg/kg. Also, at D(2) dopamine receptor, the affinity, expressed as Ki, was 35 nM.

In the test with Mus musculus [1], `CCCN(CCCCN1C(=O)CC(C)(C)CC1=O)[C@H]1CCc2ccc3[nH]c(C#N)cc3c2C1` registered a Temperature of 3.9 °C. In addition, the ED50 in the test on Mus musculus [2] stood at 3.1 mg/kg. Besides, the Ki at D(2) dopamine receptor is > 333 nM.

Regarding `CCCN(CCCCN1C(=O)CC(C)(C)CC1=O)[C@@H]1CCc2ccc3[nH]c(C(N)=O)cc3c2C1`, in the test on Mus musculus [1], the Temperature was found to be 2.8 °C. In addition, the Control with Felis catus [3] was 22%. Moreover, the figures for the ED50 in the test with Mus musculus [2] and in the test with Felis catus [8] were 9.7 mg/kg and 0.41 mg/kg, respectively. Also, the Ki at D(2) dopamine receptor turned out to be 38 nM.

Consider `CCCN(CCCCN1C(=O)CC(C)(C)CC1=O)[C@H]1CCc2ccc3[nH]c(C(N)=O)cc3c2C1`, for which the Temperature in the test on Mus musculus [1] was determined as 2.2 °C. Besides, the ED50 with Mus musculus [2] is 4.1 mg/kg. Besides, the affinity at D(2) dopamine receptor, expressed as Ki, was 914 nM.

In the test with Mus musculus [1], `CCCN(CC1CC1)[C@H]1CCc2ccc3[nH]c(C(N)=O)cc3c2C1` came in with a Temperature of 3.3 °C. Also, the Control in the test with Felis catus [3] is given as 14%. Also, the ED50 is 9.7 mg/kg in the test on Mus musculus [2] and 0.4 mg/kg in the test on Felis catus [8]. For the same molecule, the inhibition constant Ki at D(2) dopamine receptor is > 1000 nM.

For `CCCN(CCC)[C@@H]1CCc2ccc3[nH]c(C(N)=O)cc3c2C1`, the Temperature with Mus musculus [1] came out at 3.3 °C. The ED50 in the test on Mus musculus [2] is 0.6 mg/kg; in the test with Felis catus [4], 0.19 mg/kg; in test [5] it was > 0.1 mg/kg. In addition, at D(2) dopamine receptor, the Ki stood at 215 nM. The same molecule returned a Control in the test with Felis catus [11] of 0%.

The molecule `CCCN(CCCCN1C(=O)CC(C)(C)CC1=O)[C@@H]1CCc2ccc3[nH]c(C#N)cc3c2C1` yielded a Temperature in the test on Mus musculus [1] of 6.8 °C. The same molecule came in with a Control in the test with Felis catus [3] of 0%. Further, the ED50 in the test with Mus musculus [2] came out at 0.13 mg/kg; in the test on Felis catus [8], 0.01 mg/kg. For the same molecule, the affinity on D(2) dopamine receptor corresponds to a Ki of 44 nM.

With `CCCN(CC1CC1)[C@@H]1CCc2ccc3[nH]c(C(N)=O)cc3c2C1`, the Temperature in the test on Mus musculus [1] was found to be 4 °C. The molecule also displayed a Control in the test with Felis catus [3] of 43%. Moreover, the ED50 came out at 2.3 mg/kg in the test with Mus musculus [2] and 0.9 mg/kg in the test with Felis catus [8]. This molecule came in with an inhibition constant Ki at D(2) dopamine receptor of 389 nM.

The ED50 is the midpoint of the dose-response relation. What is called Ki is a dissociation constant, usually derived from enzyme kinetics or from competition with a known ligand.
